Source: PubChem (Broad Institute)
Dyrk1A ADPGlo = Dyrk1A (rat) kinase inhibition; 310,000 compounds, 0.43% hits; AID 504441; inhibition, % at 12.5 µM; ADP-Glo luminescence, NFATc1 peptide; in the data active = inhibition above about 50%;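 also: plate controls were vehicle with enzyme for no effect and no enzyme for full effect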
ARNT TACC3 PPI = disrupts binding between human ARNT and TACC3; Q9Y6A5; AlphaScreen His-ARNT PAS-B/GST-TACC3 binding, luminescence; TACC3 fragment carries E629A point mutation; inhibition, % at 9.99 µM; 390,000 compounds, 0.66% hits;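 active = mean inhibition of replicates at least 50% and at least half of replicates each reaching 50%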;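 also: 0% = complete ARNT plus TACC3 wells and 100% = ARNT alone without TACC3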
CAL PDZ FP-1 = inhibitors of human CAL PDZ peptide binding. 330,000 compounds, 0.02% hits. purified CAL PDZ, TMR-peptide fluorescence polarization, 1 h. inhibition, % at 20 µM;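 active = highest replicate inhibition of at least 40%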;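 also: plate controls were DMSO neutral control wells for no effect and unlabeled competitor peptide control wells for full effect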
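Material – purified CerCALP PDZ construct · Detection – FP readout, S and P plane fluorescence · Measure – percent inhibition from loss of millipolarization · Controls – unlabelled peptide for full inhibition, DMSO wells as neutral · Probe or stimulus – TMR-labelled reporter peptide T*-PRC34 bound in PDZ groove · Times – 1 h at RT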
CAL PDZ FP-2 = blocks peptide binding to the human CAL PDZ domain; Q9HD26; purified CAL PDZ, TMR-peptide fluorescence polarization, 1 h; inhibition, % at 24.9 µM; 300,000 compounds, 0.92% hits;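 active = mean inhibition of at least 30% with at least half of replicates also reaching 30%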;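 also: 0% = DMSO neutral control and 100% = excess unlabeled competitor peptide PRC23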
Starred values were filed as active, the others as inactive; nt = no result shown; + = active, no number. Compounds with a hit are over-represented: about 1.4% of the library has one in this group of screens.

SMILES | Dyrk1A ADPGlo | ARNT TACC3 PPI | CAL PDZ FP-1 | CAL PDZ FP-2
CC(NC(=O)Cc1cccc2ccccc12)C(=O)N1CCC(=O)CC1 (stereo unspecified) | -1 | 3 | 0 | 47*
CCCCC(=O)N/N=C/c1c(O)n(Cc2ccco2)c(=O)[nH]c1=O | 2 | 72* | 0 | -2
CC1(CCO)CC(C)(CCc2ccccc2)OO1 (stereo unspecified) | nt | -14 | nt | nt
CC(C)Oc1cccc(C(=O)C2CCCN(Cc3ccon3)C2)c1 (stereo unspecified) | -4 | 3 | -1 | 65*
COC(=O)[C@@H]1[C@@H](CO)[C@@H]2Cn3c(ccc(-c4ccccc4F)c3=O)[C@H]1N2CC1CCCC1 | nt | -3 | nt | nt
Cc1c(N=Nc2c(O)n(Cc3ccccc3)c(=O)[nH]c2=O)c(=O)n(-c2ccccc2)n1C | -6 | 62* | -2 | nt
COC(=O)[C@H]1[C@H](CO)[C@H]2Cn3c(ccc(C4=CCCCC4)c3=O)[C@@H]1N2C(=O)CC1CC1 | nt | -8 | nt | nt
CCCCn1c(O)c(/C=N/NC(=O)c2ccncc2)c(=O)[nH]c1=O | 5 | 66* | -2 | -1
CCN(CC)C(=O)c1ccc(NC(=O)CCCSc2ccccc2)cc1 | -2 | 3 | -1 | 80*
CCc1ccc(-n2c(O)c(/C=N/NC(=O)c3ccncc3)c(=O)[nH]c2=O)cc1 | 0 | 4 | -1 | -4
Nc1ccc2ccc3cccc[n+]3c2c1 | 1 | -4 | 1 | -3
CCCCC(=O)N/N=C/c1c(O)n(-c2cccc3ccccc23)c(=O)[nH]c1=O | 2 | 61* | 0 | 5
CCC(C)n1c(O)c(/C=N/NC(=O)c2ccncc2)c(=O)[nH]c1=S (stereo unspecified) | -6 | 65* | -1 | nt
O=C(Nc1ccc(Cl)cc1)OC1CN2CCC1CC2 (stereo unspecified) | 2 | 1 | -1 | 48*
O=C(N/N=C/c1c(O)n(Cc2ccc(F)cc2)c(=S)[nH]c1=O)c1ccncc1 | nt | 61* | 0 | -2
CCN(CC)C(=O)c1ccc(NC(=S)NC(=O)CCc2ccccc2)cc1 | -2 | 2 | 0 | 10
N#Cc1cccc(-c2ccc([C@@H]3[C@H]4CN(C(=O)Cc5ccncc5)CCCCN4[C@H]3CO)cc2)c1 | nt | -2 | nt | nt
O=C(Cc1ccccc1)N1CCCCN2[C@H](CO)[C@H](c3ccc(C#CC4(O)CCCC4)cc3)[C@H]2C1 | nt | -31 | nt | nt
CCCNC(=O)[C@@H]1[C@@H](CO)[C@@H]2Cn3c(cccc3=O)[C@@H]2N1C | nt | 3 | nt | nt
O=C1NC(=S)NC(=O)C1=Cc1cccc2cc3ccccc3cc12 | 1 | 21* | -2 | -2
O=C(Nc1cccc(Cl)c1)OC1CN2CCC1CC2 (stereo unspecified) | -14 | -1 | -2 | 1
CN(C)C(=O)[C@H]1[C@H](CO)[C@H]2Cn3c(cccc3=O)[C@@H]1N2CC1CC1 | nt | 10 | nt | nt
CCCCNC(=S)N1CCn2cccc2C1c1cccnc1 (stereo unspecified) | nt | 0 | 0 | 1
COc1ccc(-c2cc(=NCCCCCC(=O)O)c3cc(C)ccc3o2)cc1 | 1 | 61* | -2 | 0
Cc1cccc(S(=O)(=O)N2[C@@H]3c4ccc(-c5cccc(F)c5)c(=O)n4C[C@H]2[C@H](CO)[C@H]3C(=O)O)c1 | nt | 4 | nt | nt
SMILES | Dyrk1A ADPGlo | ARNT TACC3 PPI | CAL PDZ FP-1 | CAL PDZ FP-2
Cc1c(C)c2ccc(OCC(=O)N3CCC(C(=O)O)(c4ccccc4)CC3)cc2oc1=O | -8 | 24 | 0 | 41*
CN(C)C1=NC(N(C)C)=NP(N(C)C)(N(C)C)=N1 | -1 | -10 | -2 | 35*
CCn1c(O)c(/C=N/NC(=O)c2ccncc2)c(=O)[nH]c1=S | 4 | nt | -2 | -3
CC(C)c1ccc(-n2c(O)c(/C=N/NC(=O)c3ccccc3O)c(=O)[nH]c2=S)cc1 | -6 | 85* | 0 | 5
COC(=O)[C@H]1[C@H](CO)[C@H]2Cn3c(ccc(C4=CCCC4)c3=O)[C@@H]1N2S(=O)(=O)c1cn(C)cn1 | nt | -1 | nt | nt
CCN1CCN(c2ccc(N)cc2)CC1 | -4 | 27 | -1 | -1
COC(=O)[C@@H]1[C@@H](CO)[C@@H]2Cn3c(ccc(-c4ccccc4F)c3=O)[C@H]1N2Cc1ccccc1 | nt | + | nt | nt
Cc1ccc2c(c1)NP(=S)(Oc1ccccc1)N2 (stereo unspecified) | nt | 1 | 0 | -3
O=C(Cc1cccnc1)N1CCCCN2[C@H](C1)[C@H](c1ccc(C#CC3(O)CCCC3)cc1)[C@@H]2CO | nt | -3 | nt | nt
Cc1cc(C)c(-n2c(O)c(/C=N/NC(=O)c3ccncc3)c(=O)[nH]c2=O)c(C)c1 | -1 | 64* | 0 | nt
